# From ChEMBL document CHEMBL1143374, “Solution- and solid-phase synthesis and anti-HIV activity of maslinic acid derivatives containing amino acids and peptides” (2009)
# Activity calls are given as the source filed them. The rule behind the calls is not given here.
# Key:
# [1] = tested on: Human immunodeficiency virus 1; test: Antiviral activity against HIV1 NL4-3 infected human MT2 cells assessed as viral infection at 10 uM administered 30 mins before viral challenge by luciferase reporter gene activation assay relative to control; type: functional
# How it was run: (§1)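 MT-2 cells at 10^6/mL in RPMI 1640 with 10% heat-inactivated FBS, 37 °C, 5% CO2. Cells were pretreated 30 min, then infected with VSV-pseudotyped pNL4-3.Luc.R−E− virus made in 293T cells (200 ng p24). After 20 h: PBS wash, lysis in Tris-phosphate pH 7.8 buffer, luciferase read. Value is % of untreated infected cells (100%), ±S.D.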
# [2] = tested on: Human immunodeficiency virus 1; test: Antiviral activity against HIV1 NL4-3 infected human MT2 cells assessed as viral infection at 25 uM administered 30 mins before viral challenge by luciferase reporter gene activation assay relative to control; type: functional; how it was run: as §1
# MT2 [3] = test: Induction of apoptosis in HIV1 NL4-3 infected human MT2 cells at 10 uM administered 30 mins before viral challenge measured after 24 hrs by propidium iodide staining and flow cytometry; type: functional
# How it was run: (§2)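 MT-2 cells at 10^6/mL were pretreated 30 min, then infected 24 h with VSV-pseudotyped HIV-1 luciferase virus. Phase percentages were taken; apoptosis was scored as the sub-G0/G1 (hypodiploid) fraction.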
# MT2 [4] = test: Induction of apoptosis in HIV1 NL4-3 infected human MT2 cells at 25 uM administered 30 mins before viral challenge measured after 24 hrs by propidium iodide staining and flow cytometry; type: functional; how it was run: as §2
# MT2 [5] = test: Cell cycle arrest in HIV1 NL4-3 infected human MT2 cells assessed as accumulation at G0/G1 phase at 10 uM administered 30 mins before viral challenge measured after 24 hrs by propidium iodide staining and flow cytometry; type: functional; how it was run: as §2
# MT2 [6] = test: Cell cycle arrest in HIV1 NL4-3 infected human MT2 cells assessed as accumulation at G0/G1 phase at 25 uM administered 30 mins before viral challenge measured after 24 hrs by propidium iodide staining and flow cytometry; type: functional; how it was run: as §2
# MT2 [7] = test: Cell cycle arrest in HIV1 NL4-3 infected human MT2 cells assessed as accumulation at S phase at 10 uM administered 30 mins before viral challenge measured after 24 hrs by propidium iodide staining and flow cytometry; type: functional; how it was run: as §2
# MT2 [8] = test: Cell cycle arrest in HIV1 NL4-3 infected human MT2 cells assessed as accumulation at S phase at 25 uM administered 30 mins before viral challenge measured after 24 hrs by propidium iodide staining and flow cytometry; type: functional; how it was run: as §2
# MT2 [9] = test: Cell cycle arrest in HIV1 NL4-3 infected human MT2 cells assessed as accumulation at G2/M phase at 10 uM administered 30 mins before viral challenge measured after 24 hrs by propidium iodide staining and flow cytometry; type: functional; how it was run: as §2
# MT2 [10] = test: Cell cycle arrest in HIV1 NL4-3 infected human MT2 cells assessed as accumulation at G2/M phase at 25 uM administered 30 mins before viral challenge measured after 24 hrs by propidium iodide staining and flow cytometry; type: functional; how it was run: as §2
# MT2 [11] = test: Induction of apoptosis in HIV1 NL4-3 infected human MT2 cells administered 30 mins before viral challenge measured after 24 hrs by propidium iodide staining and flow cytometry; type: functional, cell-based; how it was run: as §2
SMILES,Activity [1] [%],Activity [2] [%],further results
CC1(C)CC[C@]2(C(=O)NCCCCCCCCCCC(=O)O)CC[C@]3(C)C(=CC[C@@H]4[C@@]5(C)C[C@@H](O)[C@H](O)C(C)(C)[C@@H]5CC[C@]43C)[C@@H]2C1,56.7,21.5,Activity (MT2 [3]): 3.5%; Activity (MT2 [4]): 5.2%; Activity (MT2 [5]): 62.6%; Activity (MT2 [6]): 53.7%; Activity (MT2 [7]): 18.8%; Activity (MT2 [8]): 22.2%; Activity (MT2 [9]): 15.1%; Activity (MT2 [10]): 18.9%
CC1(C)CC[C@]2(C(=O)NCC(=O)O)CC[C@]3(C)C(=CC[C@@H]4[C@@]5(C)C[C@@H](O)[C@H](O)C(C)(C)[C@@H]5CC[C@]43C)[C@@H]2C1,162.1,130.7,
C[C@H](NC(=O)[C@]12CCC(C)(C)C[C@H]1C1=CC[C@@H]3[C@@]4(C)C[C@@H](O)[C@H](O)C(C)(C)[C@@H]4CC[C@@]3(C)[C@]1(C)CC2)C(=O)NCC(=O)O,134.5,184.8,
C[C@H](NC(=O)CCCCCNC(=O)[C@]12CCC(C)(C)C[C@H]1C1=CC[C@@H]3[C@@]4(C)C[C@@H](O)[C@H](O)C(C)(C)[C@@H]4CC[C@@]3(C)[C@]1(C)CC2)C(=O)NCC(=O)O,170.2,89.6,
COC(=O)CNC(=O)[C@]12CCC(C)(C)C[C@H]1C1=CC[C@@H]3[C@@]4(C)C[C@@H](O)[C@H](O)C(C)(C)[C@@H]4CC[C@@]3(C)[C@]1(C)CC2,75.5,56.3,
CC1(C)CC[C@]2(C(=O)NCCCC(=O)O)CC[C@]3(C)C(=CC[C@@H]4[C@@]5(C)C[C@@H](O)[C@H](O)C(C)(C)[C@@H]5CC[C@]43C)[C@@H]2C1,126.4,93.8,
CC1(C)CC[C@]2(C(=O)NCCCCCC(=O)O)CC[C@]3(C)C(=CC[C@@H]4[C@@]5(C)C[C@@H](O)[C@H](O)C(C)(C)[C@@H]5CC[C@]43C)[C@@H]2C1,146.4,79.3,
COC(=O)CCCCCCCCCCNC(=O)[C@]12CCC(C)(C)C[C@H]1C1=CC[C@@H]3[C@@]4(C)C[C@@H](O)[C@H](O)C(C)(C)[C@@H]4CC[C@@]3(C)[C@]1(C)CC2,66.9,35.6,
C[C@H](NC(=O)CCCNC(=O)[C@]12CCC(C)(C)C[C@H]1C1=CC[C@@H]3[C@@]4(C)C[C@@H](O)[C@H](O)C(C)(C)[C@@H]4CC[C@@]3(C)[C@]1(C)CC2)C(=O)O,83.7,50.1,
C[C@H](NC(=O)CCCCCNC(=O)[C@]12CCC(C)(C)C[C@H]1C1=CC[C@@H]3[C@@]4(C)C[C@@H](O)[C@H](O)C(C)(C)[C@@H]4CC[C@@]3(C)[C@]1(C)CC2)C(=O)O,107,70.2,
C[C@H](NC(=O)CCCCCCCCCCNC(=O)[C@]12CCC(C)(C)C[C@H]1C1=CC[C@@H]3[C@@]4(C)C[C@@H](O)[C@H](O)C(C)(C)[C@@H]4CC[C@@]3(C)[C@]1(C)CC2)C(=O)O,71.7,27.6,
COC(=O)[C@@H](NC(=O)[C@]12CCC(C)(C)C[C@H]1C1=CC[C@@H]3[C@@]4(C)C[C@@H](O)[C@H](O)C(C)(C)[C@@H]4CC[C@@]3(C)[C@]1(C)CC2)C(C)C,72,11.1,
CC1(C)CC[C@]2(C(=O)NCCCC(=O)NCC(=O)O)CC[C@]3(C)C(=CC[C@@H]4[C@@]5(C)C[C@@H](O)[C@H](O)C(C)(C)[C@@H]5CC[C@]43C)[C@@H]2C1,112.3,143.3,
COC(=O)[C@H](C)NC(=O)[C@]12CCC(C)(C)C[C@H]1C1=CC[C@@H]3[C@@]4(C)C[C@@H](O)[C@H](O)C(C)(C)[C@@H]4CC[C@@]3(C)[C@]1(C)CC2,63.6,8.9,
CC1(C)CC[C@]2(C(=O)NCCCCCC(=O)NCC(=O)O)CC[C@]3(C)C(=CC[C@@H]4[C@@]5(C)C[C@@H](O)[C@H](O)C(C)(C)[C@@H]5CC[C@]43C)[C@@H]2C1,125.7,122.1,
CC(C)[C@H](NC(=O)[C@]12CCC(C)(C)C[C@H]1C1=CC[C@@H]3[C@@]4(C)C[C@@H](O)[C@H](O)C(C)(C)[C@@H]4CC[C@@]3(C)[C@]1(C)CC2)C(=O)O,102.8,121.2,
CC1(C)CC[C@]2(C(=O)NCCCCCCCCCCC(=O)NCC(=O)O)CC[C@]3(C)C(=CC[C@@H]4[C@@]5(C)C[C@@H](O)[C@H](O)C(C)(C)[C@@H]5CC[C@]43C)[C@@H]2C1,85.6,49.8,
CC(C)[C@H](NC(=O)CCCNC(=O)[C@]12CCC(C)(C)C[C@H]1C1=CC[C@@H]3[C@@]4(C)C[C@@H](O)[C@H](O)C(C)(C)[C@@H]4CC[C@@]3(C)[C@]1(C)CC2)C(=O)O,66.2,130.2,
C[C@H](NC(=O)[C@]12CCC(C)(C)C[C@H]1C1=CC[C@@H]3[C@@]4(C)C[C@@H](O)[C@H](O)C(C)(C)[C@@H]4CC[C@@]3(C)[C@]1(C)CC2)C(=O)O,124.2,60.9,
CC(C)[C@H](NC(=O)CCCCCCCCCCNC(=O)[C@]12CCC(C)(C)C[C@H]1C1=CC[C@@H]3[C@@]4(C)C[C@@H](O)[C@H](O)C(C)(C)[C@@H]4CC[C@@]3(C)[C@]1(C)CC2)C(=O)O,44.9,21.2,Activity (MT2 [3]): 2.1%; Activity (MT2 [4]): 4.6%; Activity (MT2 [5]): 54.6%; Activity (MT2 [6]): 59.2%; Activity (MT2 [7]): 21.4%; Activity (MT2 [8]): 20.5%; Activity (MT2 [9]): 21.6%; Activity (MT2 [10]): 15.5%
COC(=O)CCCCCNC(=O)[C@]12CCC(C)(C)C[C@H]1C1=CC[C@@H]3[C@@]4(C)C[C@@H](O)[C@H](O)C(C)(C)[C@@H]4CC[C@@]3(C)[C@]1(C)CC2,69.6,36.8,
CC(C)[C@H](NC(=O)CCCCCNC(=O)[C@]12CCC(C)(C)C[C@H]1C1=CC[C@@H]3[C@@]4(C)C[C@@H](O)[C@H](O)C(C)(C)[C@@H]4CC[C@@]3(C)[C@]1(C)CC2)C(=O)O,83.8,96.5,
COC(=O)CCCNC(=O)[C@]12CCC(C)(C)C[C@H]1C1=CC[C@@H]3[C@@]4(C)C[C@@H](O)[C@H](O)C(C)(C)[C@@H]4CC[C@@]3(C)[C@]1(C)CC2,32.5,12,Activity (MT2 [11]): Active
CC1(C)CC[C@]2(C(=O)O)CC[C@]3(C)C(=CC[C@@H]4[C@@]5(C)C[C@@H](O)[C@H](O)C(C)(C)[C@@H]5CC[C@]43C)[C@@H]2C1 [MASLINIC ACID],56.3,6.7,Activity (MT2 [3]): 13.5%; Activity (MT2 [4]): 51.8%; Activity (MT2 [5]): 47.9%; Activity (MT2 [6]): 23.1%; Activity (MT2 [7]): 20.6%; Activity (MT2 [8]): 17.7%; Activity (MT2 [9]): 18.4%; Activity (MT2 [10]): 7.5%
